{
  "source": "ChEMBL document CHEMBL1671650",
  "about": "“In vitro activity and preclinical profile of TMC435350, a potent hepatitis C virus protease inhibitor” (Antimicrob Agents Chemother, 2009)",
  "key": {"Hepatitis C virus [1]": {"system": "Hepatitis C virus", "experiment": "Antiviral activity against HCV 1b infected in human HuH7 cells assessed as effect on cell viability upto 5 weeks", "format": "functional, organism-based", "conditions": "Hepacivirus hominis; genotype 1b; Huh-7"}, "West Nile virus": {"system": "West Nile virus", "experiment": "Antiviral activity against West Nile virus NY99/1 infected in green monkey Vero cells inhibition of virus-induced cytopathic effect at 10 to 100 uM", "format": "functional, organism-based", "method_in_brief": "(§1)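 Cytopathic effect inhibition assay: BVDV-NADL in MDCK cells; WNV-NY99/1 in Vero cells. Highest concentration tested 10 to 100 μM.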"}, "[2]": {"system": "Bovine viral diarrhea virus 1", "experiment": "Antiviral activity against Bovine viral diarrhea virus 1 NADL infected in […] cells inhibition of virus-induced cytopathic effect at 10 to 100 uM", "format": "functional, organism-based", "method_in_brief": "as §1"}, "Yellow fever virus": {"system": "Yellow fever virus", "experiment": "Antiviral activity against Yellow fever virus 17D infected in green monkey veroE6 cells inhibition of virus-induced cytopathic effect at 10 to 100 uM", "format": "functional, organism-based", "conditions": "Vero", "method_in_brief": "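Virus-induced cytopathic effect inhibition assay in VeroE6 cells with YFV-17D, with a known positive control in each run; tested up to a top concentration in the 10–100 µM range.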"}, "[3]": {"system": "Human immunodeficiency virus 1", "experiment": "Antiviral activity against Human immunodeficiency virus 1 3b infected in human MT4 cells at 10 to 100 uM", "format": "functional, organism-based", "method_in_brief": "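HIV-1 IIIB in MT-4 cells, enhanced green fluorescent protein-based read-out. Highest concentration tested 10 to 100 μM.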"}, "Hepatitis B virus": {"system": "Hepatitis B virus", "experiment": "Antiviral activity against Hepatitis B virus infected in human HepG2.2.15 cells at 10 to 100 uM by quantitative PCR", "format": "functional, organism-based", "conditions": "HepG2 2.2.15", "method_in_brief": "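HBV replication in HepG2.2.15 cells, measured by quantitative PCR. Highest concentration tested 10 to 100 μM.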"}, "[4]": {"system": "Respiratory syncytial virus", "experiment": "Antiviral activity against Respiratory syncytial virus infected in human HeLa cells at 10 to 100 uM", "format": "functional, organism-based", "method_in_brief": "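RSV (LO strain) in HeLa/M cells, tetrazolium-based colorimetric read-out. Highest concentration tested 10 to 100 μM.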"}, "Hepatitis C virus [5]": {"system": "Hepatitis C virus", "experiment": "Antiviral activity against HCV 1b infected in human HuH7 cells assessed as log reduction in viral RNA level at 5 nM after 9 days by qRT-PCR", "format": "functional, organism-based", "conditions": "Hepacivirus hominis, genotype 1b, Huh-7", "method_in_brief": "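Nine-day assay: replicon cells at 500 cells/well without G418, compound alone or with IFN-α. Medium with compounds refreshed every 3 days; cells harvested on days 3, 6 and 9 at 37°C, 5% CO2. HCV RNA measured by qRT-PCR and normalized to RPL13A.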"}, "Hepatitis C virus [6]": {"system": "Hepatitis C virus", "experiment": "Antiviral activity against Hepatitis C virus in presence of 1 mg/ml alpha-1 acid glycoprotein"}, "Hepatitis C virus [7]": {"system": "Hepatitis C virus", "experiment": "Antiviral activity against Hepatitis C virus in presence of 40 mg/ml human serum albumin"}, "Hepatitis C virus [8]": {"system": "Hepatitis C virus", "experiment": "Antiviral activity against Hepatitis C virus in presence of 1 mg/ml alpha-1 acid glycoprotein and 40 mg/ml human serum albumin"}, "Hepatitis C virus [9]": {"system": "Hepatitis C virus", "experiment": "Antiviral activity against Hepatitis C virus in presence of 40% human serum"}, "Plasma": {"system": "Plasma", "experiment": "Initial plasma concentration in Sprague-Dawley rat at 4 mg/kg, iv", "format": "ADME, organism-based", "parameters": "dose 4 mg/kg, route intravenous", "conditions": "in vivo", "method_in_brief": "(§2)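 Male SPF Sprague-Dawley rats (200–300 g), n=3. Single slow i.v. tail-vein bolus at 4 mg/kg (2 ml/kg) in 20% hydroxypropyl-β-cyclodextrin, pH 8.0. Plasma sampled 7 min to 31 h, measured by LC-MS/MS (LLOQ 1 ng/ml). Noncompartmental analysis.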"}, "[10]": {"experiment": "Cmax in Sprague-Dawley rat plasma at 40 mg/kg, po upto 31 hrs by liquid chromatography-tandem mass spectrometry", "format": "ADME, organism-based", "parameters": "dose 40 mg/kg, route oral", "method_in_brief": "(§3)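 Male SPF Sprague-Dawley rats (200–300 g), three per group. Oral gavage at 40 mg/kg (2 ml/kg) in TPGS–PEG400 solution. Plasma sampled 0.5–31 h, measured by LC-MS/MS (LLOQ 1 ng/ml). Noncompartmental analysis.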"}, "[11]": {"experiment": "Tmax in Sprague-Dawley rat plasma at 40 mg/kg, po upto 31 hrs", "format": "ADME, organism-based", "parameters": "dose 40 mg/kg, route oral", "method_in_brief": "as §3"}, "[12]": {"experiment": "Half life (8 to 24 hrs) in Sprague-Dawley rat plasma at 40 mg/kg, po", "format": "ADME, organism-based", "parameters": "dose 40 mg/kg, route oral", "method_in_brief": "as §3"}, "[13]": {"experiment": "AUC (0 to 24 hrs) in Sprague-Dawley rat at 40 mg/kg, po", "format": "ADME, organism-based", "parameters": "time < 24 hr, dose 40 mg/kg, route oral", "conditions": "plasma", "method_in_brief": "(§4)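 Male specific-pathogen-free Sprague-Dawley rats (200-300 g), three per group; single gastric intubation of vitamin E TPGS-polyethylene glycol 400 solution at 2 ml/kg. Plasma taken from orbital plexus at 0.5, 1, 2, 4, 8, 24 and 31 h; LC-MS/MS (LLOQ 1 ng/ml); noncompartmental analysis; rats fed and watered ad libitum.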"}, "[14]": {"experiment": "AUC (0 to infinity) in Sprague-Dawley rat at 40 mg/kg, po", "format": "ADME, organism-based", "parameters": "dose 40 mg/kg, route oral", "conditions": "plasma, read-out: AUBC", "method_in_brief": "as §4"}, "[15]": {"experiment": "Absolute bioavailability in Sprague-Dawley rat at 40 mg/kg, po", "format": "ADME, organism-based", "conditions": "in vivo", "method_in_brief": "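Male SPF Sprague-Dawley rats (200–300 g, n = 3/group). Oral gavage at 40 mg/kg in vitamin E TPGS–PEG 400 solution (2 ml/kg); i.v. reference was a 4 mg/kg tail-vein slow bolus in 20% hydroxypropyl-β-cyclodextrin, pH 8.0. Plasma sampled up to 31 h and assayed by LC-MS/MS (LLOQ 1 ng/ml). Noncompartmental analysis; Fabs = dose-normalized mean AUC0-∞ p.o./i.v.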"}, "[16]": {"experiment": "Total plasma clearance in Sprague-Dawley rat at 4 mg/kg, iv", "format": "ADME, organism-based", "parameters": "dose 4 mg/kg, route intravenous", "method_in_brief": "as §2"}, "[17]": {"experiment": "Apparent volume of distribution at steady-state in Sprague-Dawley rat at 4 mg/kg, iv", "format": "ADME, organism-based", "parameters": "dose 4 mg/kg, route intravenous", "conditions": "in vivo", "method_in_brief": "as §2"}, "[18]": {"experiment": "Half life (8 to 24 hrs) in Sprague-Dawley rat plasma at 4 mg/kg, iv", "format": "ADME, organism-based", "parameters": "dose 4 mg/kg, route intravenous", "method_in_brief": "as §2"}, "[19]": {"experiment": "AUC (0 to 24 hrs) in Sprague-Dawley rat at 4 mg/kg, iv", "format": "ADME, organism-based", "parameters": "time < 24 hr, dose 4 mg/kg, route intravenous", "conditions": "plasma", "method_in_brief": "(§5)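 Male specific-pathogen-free Sprague-Dawley rats (200-300 g), n = 3; single slow tail-vein bolus of 20% 2-hydroxypropyl-β-cyclodextrin formulation (pH 8.0) at 2 ml/kg. Plasma sampled from orbital plexus at 7 min, 20 min, 1, 3, 8, 24 and 31 h; LC-MS/MS (LLOQ 1 ng/ml); noncompartmental analysis of individual plasma profiles.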"}, "[20]": {"experiment": "AUC (0 to infinity) in Sprague-Dawley rat at 4 mg/kg, iv", "format": "ADME, organism-based", "parameters": "time infinity, dose 4 mg/kg, route intravenous", "conditions": "plasma", "method_in_brief": "as §5"}, "[21]": {"experiment": "Ratio of AUC (0 to 31 hrs) in Sprague-Dawley rat small intestine to AUC (0 to 31 hrs) in Sprague-Dawley rat plasma at 40 mg/kg, po administered as single dose", "format": "ADME, organism-based", "parameters": "dose 40 mg/kg, route oral", "conditions": "read-out: Ratio AUC", "method_in_brief": "(§6)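 Male specific-pathogen-free Sprague-Dawley rats (200–300 g), three per group, single gastric intubation at 2 ml/kg of a vitamin E TPGS–PEG 400 solution; food and water ad libitum. Plasma sampled 30 min to 31 h; tissues dissected from oral groups. LC-MS/MS (LLOQ 1 ng/ml plasma, 5 ng/g tissue); noncompartmental analysis; ratios from mean of three rats.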"}, "[22]": {"experiment": "Ratio of AUC (0 to 31 hrs) in Sprague-Dawley rat large intestine to AUC (0 to 31 hrs) in Sprague-Dawley rat plasma at 40 mg/kg, po administered as single dose", "format": "ADME, organism-based", "parameters": "dose 40 mg/kg, route oral", "conditions": "read-out: Ratio AUC", "method_in_brief": "as §6"}, "[23]": {"experiment": "Ratio of AUC (0 to 31 hrs) in Sprague-Dawley rat liver to AUC (0 to 31 hrs) in Sprague-Dawley rat plasma at 40 mg/kg, po administered as single dose", "format": "ADME, organism-based", "parameters": "dose 40 mg/kg, route oral", "conditions": "read-out: Ratio AUC", "method_in_brief": "as §6"}, "[24]": {"experiment": "Ratio of AUC (0 to 31 hrs) in Sprague-Dawley rat kidney to AUC (0 to 31 hrs) in Sprague-Dawley rat plasma at 40 mg/kg, po administered as single dose", "format": "ADME, organism-based", "parameters": "dose 40 mg/kg, route oral", "method_in_brief": "as §6"}, "[25]": {"experiment": "Ratio of AUC (0 to 31 hrs) in Sprague-Dawley rat adrenal gland to AUC (0 to 31 hrs) in Sprague-Dawley rat plasma at 40 mg/kg, po administered as single dose", "format": "ADME, organism-based", "parameters": "dose 40 mg/kg, route oral", "method_in_brief": "as §6"}},
  "note": "The source made the active and inactive calls. The calls are words filed in the database; no cut-off is given here.",
  "data": [
    {"compound": "COc1ccc2c(O[C@@H]3C[C@H]4C(=O)N[C@]5(C(=O)NS(=O)(=O)C6CC6)C[C@H]5/C=C\\CCCCN(C)C(=O)[C@@H]4C3)cc(-c3nc(C(C)C)cs3)nc2c1C", "note": "[SIMEPREVIR]", "values": [
      {"measurement": "Activity", "setting": "Hepatitis C virus [1]", "result": "inactive"},
      {"measurement": "Activity", "setting": "West Nile virus", "result": "inactive"},
      {"measurement": "Activity", "setting": "[2]", "result": "inactive"},
      {"measurement": "Activity", "setting": "Yellow fever virus", "result": "inactive"},
      {"measurement": "Activity", "setting": "[3]", "result": "inactive"},
      {"measurement": "Activity", "setting": "Hepatitis B virus", "result": "inactive"},
      {"measurement": "Activity", "setting": "[4]", "result": "inactive"},
      {"measurement": "Activity", "setting": "Hepatitis C virus [5]", "result": "Active"},
      {"measurement": "EC50", "setting": "Hepatitis C virus [6]", "result": 11.4, "unit": "nM"},
      {"measurement": "EC50", "setting": "Hepatitis C virus [7]", "result": 14.1, "unit": "nM"},
      {"measurement": "EC50", "setting": "Hepatitis C virus [8]", "result": 14.6, "unit": "nM"},
      {"measurement": "EC50", "setting": "Hepatitis C virus [9]", "result": 11.2, "unit": "nM"},
      {"measurement": "Cp", "setting": "Plasma", "result": 3560, "unit": "ng/mL"},
      {"measurement": "Cmax", "setting": "[10]", "result": 1430, "unit": "ng/mL"},
      {"measurement": "Tmax", "setting": "[11]", "result": 2, "unit": "h"},
      {"measurement": "half-life", "setting": "[12]", "result": 2.6, "unit": "h"},
      {"measurement": "AUC(0-t) at 24 h", "setting": "[13]", "result": 7740, "unit": "ng·h/mL"},
      {"measurement": "AUC", "setting": "[14]", "result": 7750, "unit": "ng·h/mL"},
      {"measurement": "bioavailability", "setting": "[15]", "result": 44, "unit": "%"},
      {"measurement": "clearance", "setting": "[16]", "result": 38.3, "unit": "mL/min/kg"},
      {"measurement": "Vd", "setting": "[17]", "result": 5.3, "unit": "L/kg"},
      {"measurement": "half-life", "setting": "[18]", "result": 4, "unit": "h"},
      {"measurement": "AUC(0-t) at 24 h", "setting": "[19]", "result": 1740, "unit": "ng·h/mL"},
      {"measurement": "AUC(0-inf)", "setting": "[20]", "result": 1750, "unit": "ng·h/mL"},
      {"measurement": "Kp", "setting": "[21]", "result": 128},
      {"measurement": "Kp", "setting": "[22]", "result": 29},
      {"measurement": "Kp", "setting": "[23]", "result": 39},
      {"measurement": "Kp", "setting": "[24]", "result": 0.5},
      {"measurement": "Kp", "setting": "[25]", "result": 0.5}
    ]}
  ]
}
